Results from ChEMBL document CHEMBL4152188, “Design, synthesis and biological evaluation of C(4) substituted monobactams as antibacterial agents against multidrug-resistant Gram-negative bacteria” (Eur J Med Chem, 2018).
≈ marks a conversion by molar mass, not a printed value.

Columns and labels:
Format in all cases: functional
Escherichia coli [1] = test: Antibacterial activity against Escherichia coli isolate 210737 after 18 hrs in presence of BPL by CLSI broth microdilution method; conditions: isolate 210737, 18 h
Method in brief: (§1)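 CLSI broth microdilution against clinical isolates (ESBL E. coli, KPC-2 MDR K. pneumoniae, IMP-4 MDR P. aeruginosa; five per species). Iron limitation: Mueller-Hinton broth supplemented with 16 mg/liter 2,2'-bipyridyl to complex iron and induce iron uptake systems. Read-out: MIC.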

Escherichia coli [2] = test: Antibacterial activity against extended-spectrum beta-lactamase producing Escherichia coli isolate 208687 after 18 hrs by CLSI broth microdilution method; conditions: isolate 208687, 18 h
Pseudomonas aeruginosa [3] = test: Antibacterial activity against IMP-4 producing Pseudomonas aeruginosa isolate 207272 after 18 hrs by CLSI broth microdilution method; conditions: isolate 207272, 18 h
Klebsiella pneumoniae [4] = test: Antibacterial activity against KPC-2 producing Klebsiella pneumoniae isolate 212232 after 18 hrs in presence of BPL by CLSI broth microdilution method; conditions: isolate 212232, 18 h; method in brief: as §1
Klebsiella pneumoniae [5] = test: Selectivity index, ratio of MIC for against KPC-2 producing Klebsiella pneumoniae isolate 212423 to MIC for against KPC-2 producing Klebsiella pneumoniae isolate 212423 in presence of BPL
Klebsiella pneumoniae [6] = test: Antibacterial activity against KPC-2 producing Klebsiella pneumoniae isolate 212232 after 18 hrs by CLSI broth microdilution method; conditions: isolate 212232, 18 h
Escherichia coli [7] = test: Antibacterial activity against extended-spectrum beta-lactamase producing Escherichia coli isolate 212648 after 18 hrs by CLSI broth microdilution method; conditions: isolate 212648, 18 h
Escherichia coli [8] = test: Antibacterial activity against extended-spectrum beta-lactamase producing Escherichia coli isolate 209285 after 18 hrs by CLSI broth microdilution method; conditions: isolate 209285, 18 h
Klebsiella pneumoniae [9] = test: Antibacterial activity against KPC-2 producing Klebsiella pneumoniae isolate 209735 after 18 hrs in presence of BPL by CLSI broth microdilution method; conditions: isolate 209735, 18 h; method in brief: as §1
Escherichia coli [10] = test: Selectivity index, ratio of MIC for against Escherichia coli isolate 210737 to MIC for Escherichia coli isolate 210737 in presence of BPL
Pseudomonas aeruginosa [11] = test: Antibacterial activity against IMP-4 producing Pseudomonas aeruginosa isolate 209321 after 18 hrs by CLSI broth microdilution method; conditions: isolate 209321, 18 h
Escherichia coli [12] = test: Selectivity index, ratio of MIC for against extended-spectrum beta-lactamase producing Escherichia coli isolate 106342 to MIC for extended-spectrum beta-lactamase producing Escherichia coli isolate 106342 in presence of BPL
Klebsiella pneumoniae [13] = test: Antibacterial activity against KPC-2 producing Klebsiella pneumoniae isolate 212423 after 18 hrs by CLSI broth microdilution method; conditions: isolate 212423, 18 h
Klebsiella pneumoniae [14] = test: Antibacterial activity against KPC-2 producing Klebsiella pneumoniae isolate 212423 after 18 hrs in presence of BPL by CLSI broth microdilution method; conditions: isolate 212423, 18 h; method in brief: as §1
Pseudomonas aeruginosa [15] = test: Antibacterial activity against IMP-4 producing Pseudomonas aeruginosa isolate 212886 after 18 hrs in presence of BPL by CLSI broth microdilution method; conditions: isolate 212886, 18 h; method in brief: as §1
Escherichia coli [16] = test: Selectivity index, ratio of MIC for against extended-spectrum beta-lactamase producing Escherichia coli isolate 209285 to MIC for extended-spectrum beta-lactamase producing Escherichia coli isolate 209285 in presence of BPL
Klebsiella pneumoniae [17] = test: Antibacterial activity against KPC-2 producing Klebsiella pneumoniae isolate 209735 after 18 hrs by CLSI broth microdilution method; conditions: isolate 209735, 18 h
Pseudomonas aeruginosa [18] = test: Selectivity index, ratio of MIC for against IMP-4 producing Pseudomonas aeruginosa isolate 209471 to MIC for against IMP-4 producing Pseudomonas aeruginosa isolate 209471 in presence of BPL
Klebsiella pneumoniae [19] = test: Selectivity index, ratio of MIC for against KPC-2 producing Klebsiella pneumoniae isolate 212232 to MIC for against KPC-2 producing Klebsiella pneumoniae isolate 212232 in presence of BPL
Klebsiella pneumoniae [20] = test: Antibacterial activity against KPC-2 producing Klebsiella pneumoniae isolate 209632 after 18 hrs in presence of BPL by CLSI broth microdilution method; conditions: isolate 209632, 18 h; method in brief: as §1
Escherichia coli [21] = test: Antibacterial activity against extended-spectrum beta-lactamase producing Escherichia coli isolate 212648 after 18 hrs in presence of BPL by CLSI broth microdilution method; conditions: isolate 212648, 18 h; method in brief: as §1
Escherichia coli [22] = test: Antibacterial activity against Escherichia coli isolate 210737 after 18 hrs by CLSI broth microdilution method; conditions: isolate 210737, 18 h
Escherichia coli [23] = test: Antibacterial activity against extended-spectrum beta-lactamase producing Escherichia coli isolate 106342 after 18 hrs by CLSI broth microdilution method; conditions: isolate 106342, 18 h
Klebsiella pneumoniae [24] = test: Antibacterial activity against KPC-2 producing Klebsiella pneumoniae isolate 209632 after 18 hrs by CLSI broth microdilution method; conditions: isolate 209632, 18 h
Pseudomonas aeruginosa [25] = test: Antibacterial activity against IMP-4 producing Pseudomonas aeruginosa isolate 208247 after 18 hrs by CLSI broth microdilution method; conditions: isolate 208247, 18 h
Escherichia coli [26] = test: Antibacterial activity against extended-spectrum beta-lactamase producing Escherichia coli isolate 106342 after 18 hrs in presence of BPL by CLSI broth microdilution method; conditions: isolate 106342, 18 h; method in brief: as §1
Klebsiella pneumoniae [27] = test: Antibacterial activity against KPC-2 producing Klebsiella pneumoniae isolate 212229 after 18 hrs by CLSI broth microdilution method; conditions: isolate 212229, 18 h
Pseudomonas aeruginosa [28] = test: Selectivity index, ratio of MIC for against IMP-4 producing Pseudomonas aeruginosa isolate 209321 to MIC for against IMP-4 producing Pseudomonas aeruginosa isolate 209321 in presence of BPL
Pseudomonas aeruginosa [29] = test: Selectivity index, ratio of MIC for against IMP-4 producing Pseudomonas aeruginosa isolate 208247 to MIC for against IMP-4 producing Pseudomonas aeruginosa isolate 208247 in presence of BPL
Escherichia coli [30] = test: Antibacterial activity against extended-spectrum beta-lactamase producing Escherichia coli isolate 208687 after 18 hrs in presence of BPL by CLSI broth microdilution method; conditions: isolate 208687, 18 h; method in brief: as §1
Klebsiella pneumoniae [31] = test: Antibacterial activity against KPC-2 producing Klebsiella pneumoniae isolate 212229 after 18 hrs in presence of BPL by CLSI broth microdilution method; conditions: isolate 212229, 18 h; method in brief: as §1
Klebsiella pneumoniae [32] = test: Selectivity index, ratio of MIC for against KPC-2 producing Klebsiella pneumoniae isolate 209632 to MIC for against KPC-2 producing Klebsiella pneumoniae isolate 209632 in presence of BPL
Klebsiella pneumoniae [33] = test: Selectivity index, ratio of MIC for against KPC-2 producing Klebsiella pneumoniae isolate 212229 to MIC for against KPC-2 producing Klebsiella pneumoniae isolate 212229 in presence of BPL
Pseudomonas aeruginosa [34] = test: Selectivity index, ratio of MIC for against IMP-4 producing Pseudomonas aeruginosa isolate 207272 to MIC for against IMP-4 producing Pseudomonas aeruginosa isolate 207272 in presence of BPL
Pseudomonas aeruginosa [35] = test: Antibacterial activity against IMP-4 producing Pseudomonas aeruginosa isolate 209471 after 18 hrs in presence of BPL by CLSI broth microdilution method; conditions: isolate 209471, 18 h; method in brief: as §1
Escherichia coli [36] = test: Selectivity index, ratio of MIC for against extended-spectrum beta-lactamase producing Escherichia coli isolate 208687 to MIC for extended-spectrum beta-lactamase producing Escherichia coli isolate 208687 in presence of BPL
Pseudomonas aeruginosa [37] = test: Antibacterial activity against IMP-4 producing Pseudomonas aeruginosa isolate 212886 after 18 hrs by CLSI broth microdilution method; conditions: isolate 212886, 18 h
Escherichia coli [38] = test: Selectivity index, ratio of MIC for against extended-spectrum beta-lactamase producing Escherichia coli isolate 212648 to MIC for extended-spectrum beta-lactamase producing Escherichia coli isolate 212648 in presence of BPL
Pseudomonas aeruginosa [39] = test: Antibacterial activity against IMP-4 producing Pseudomonas aeruginosa isolate 209321 after 18 hrs in presence of BPL by CLSI broth microdilution method; conditions: isolate 209321, 18 h; method in brief: as §1
Escherichia coli [40] = test: Antibacterial activity against extended-spectrum beta-lactamase producing Escherichia coli isolate 209285 after 18 hrs in presence of BPL by CLSI broth microdilution method; conditions: isolate 209285, 18 h; method in brief: as §1
Pseudomonas aeruginosa [41] = test: Antibacterial activity against IMP-4 producing Pseudomonas aeruginosa isolate 209471 after 18 hrs by CLSI broth microdilution method; conditions: isolate 209471, 18 h
Pseudomonas aeruginosa [42] = test: Selectivity index, ratio of MIC for against IMP-4 producing Pseudomonas aeruginosa isolate 212886 to MIC for against IMP-4 producing Pseudomonas aeruginosa isolate 212886 in presence of BPL
Pseudomonas aeruginosa [43] = test: Antibacterial activity against IMP-4 producing Pseudomonas aeruginosa isolate 207272 after 18 hrs in presence of BPL by CLSI broth microdilution method; conditions: isolate 207272, 18 h; method in brief: as §1
Klebsiella pneumoniae [44] = test: Selectivity index, ratio of MIC for against KPC-2 producing Klebsiella pneumoniae isolate 209735 to MIC for against KPC-2 producing Klebsiella pneumoniae isolate 209735 in presence of BPL
Pseudomonas aeruginosa [45] = test: Antibacterial activity against IMP-4 producing Pseudomonas aeruginosa isolate 208247 after 18 hrs in presence of BPL by CLSI broth microdilution method; conditions: isolate 208247, 18 h; method in brief: as §1

CC(C)C(O/N=C(\C(=O)N[C@@H]1C(=O)N(S(=O)(=O)O)[C@@H]1CSc1nnnn1C)c1csc(N)n1)c1cc(=O)c(O)cn1O (stereo not given in full)
MIC (Escherichia coli [1]): 0.25 mg/L
MIC (Escherichia coli [2]): 0.125 mg/L (≈ 0.194 µM)
MIC (Pseudomonas aeruginosa [3]): 32 mg/L (≈ 49.6 µM)
MIC (Klebsiella pneumoniae [4]): 0.25 mg/L
Selectivity Index (Klebsiella pneumoniae [5]): 2
MIC (Klebsiella pneumoniae [6]): 2 mg/L (≈ 3.1 µM)
MIC (Escherichia coli [7]): 0.5 mg/L (≈ 0.776 µM)
MIC (Escherichia coli [8]): 1 mg/L (≈ 1.55 µM)
MIC (Klebsiella pneumoniae [9]): 0.5 mg/L
Selectivity Index (Escherichia coli [10]): 2
MIC (Pseudomonas aeruginosa [11]): 64 mg/L (≈ 99.3 µM)
Selectivity Index (Escherichia coli [12]): 2
MIC (Klebsiella pneumoniae [13]): 2 mg/L (≈ 3.1 µM)
MIC (Klebsiella pneumoniae [14]): 1 mg/L
MIC (Pseudomonas aeruginosa [15]): 32 mg/L
Selectivity Index (Escherichia coli [16]): 4
MIC (Klebsiella pneumoniae [17]): 2 mg/L (≈ 3.1 µM)
Selectivity Index (Pseudomonas aeruginosa [18]): 1
Selectivity Index (Klebsiella pneumoniae [19]): 8
MIC (Klebsiella pneumoniae [20]): 1 mg/L
MIC (Escherichia coli [21]): 0.25 mg/L
MIC (Escherichia coli [22]): 0.5 mg/L (≈ 0.776 µM)
MIC (Escherichia coli [23]): 1 mg/L (≈ 1.55 µM)
MIC (Klebsiella pneumoniae [24]): 1 mg/L (≈ 1.55 µM)
MIC (Pseudomonas aeruginosa [25]): 32 mg/L (≈ 49.6 µM)
MIC (Escherichia coli [26]): 0.5 mg/L
MIC (Klebsiella pneumoniae [27]): 1 mg/L (≈ 1.55 µM)
Selectivity Index (Pseudomonas aeruginosa [28]): 2
Selectivity Index (Pseudomonas aeruginosa [29]): 2
MIC (Escherichia coli [30]): 0.06 mg/L
MIC (Klebsiella pneumoniae [31]): 0.5 mg/L
Selectivity Index (Klebsiella pneumoniae [32]): 1
Selectivity Index (Klebsiella pneumoniae [33]): 2
Selectivity Index (Pseudomonas aeruginosa [34]): 2
MIC (Pseudomonas aeruginosa [35]): 64 mg/L
Selectivity Index (Escherichia coli [36]): 2
MIC (Pseudomonas aeruginosa [37]): > 64 mg/L
Selectivity Index (Escherichia coli [38]): 2
MIC (Pseudomonas aeruginosa [39]): 32 mg/L
MIC (Escherichia coli [40]): 0.25 mg/L
MIC (Pseudomonas aeruginosa [41]): 64 mg/L (≈ 99.3 µM)
Selectivity Index (Pseudomonas aeruginosa [42]): >2
MIC (Pseudomonas aeruginosa [43]): 16 mg/L
Selectivity Index (Klebsiella pneumoniae [44]): 4
MIC (Pseudomonas aeruginosa [45]): 16 mg/L
